Bounds are passed on as bounds.

By ED50 is commonly meant the dose at which the effect has come halfway, by size or by number of responders. As usually defined, the EC50 is the concentration needed to bring the measured effect to its halfway point. The Emax is the size of the effect at its maximum, as opposed to the concentration needed. In general, Ki refers to a measure of affinity in units of concentration, obtained from inhibition or displacement. High values mean a looser hold on the target, low ones a stronger hold on the target.

Test [1] relates to Mus musculus. Briefly: Effective dose (sc) required for antinociceptive potency in vivo in the hotplate (HP) test in mice. It counts as functional.
Test [2] deals with Mus musculus. Description: Effective dose (sc) required for antinociceptive potency in vivo in the paraphenylquinone writhing (PPQ) test in mice. It counts as functional.
Test [3] has as its system Mus musculus. Description: Effective dose (sc) required for antinociceptive potency in vivo in the tail-flick (TF) test in mice. It counts as functional.
Test [4] addresses T1, Mu-type opioid receptor (Homo sapiens, UniProt P35372). Description: Concentration necessary to produce 50% of the Emax value, i.e. to stimulate [35S]GTP-gamma-S, binding to recombinant human Opioid receptor mu 1 expressed in CHO cells. It counts as functional, cell-based. The procedure, abridged: (§1)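 Membranes from CHO cells stably expressing human µ, δ or κ opioid receptor, incubated with varying concentrations of compound in a [35S]GTPγS binding assay. Emax is % maximal stimulation of [35S]GTPγS binding. EC50 is the concentration giving 50% of the Emax value. Mean ± SEM.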
(Binding of GTPγS marks nucleotide exchange on a G protein.)

In test [5] the target is T1, Mu-type opioid receptor. Description: Percent maximal stimulation of [35S]GTP-gamma-S, binding to recombinant human Opioid receptor mu 1 expressed in CHO cells. It counts as functional, cell-based. In short, it runs like this:
as §1

For test [6], the target named is T2, Delta-type opioid receptor (Homo sapiens, UniProt P41143). Description: Percent maximal stimulation of [35S]GTP-gamma-S, binding to recombinant human opioid receptor delta 1 expressed in CHO cells. The test is classed as functional, cell-based. In short, it runs like this: as §1
T2 sequence (P41143 whole entry): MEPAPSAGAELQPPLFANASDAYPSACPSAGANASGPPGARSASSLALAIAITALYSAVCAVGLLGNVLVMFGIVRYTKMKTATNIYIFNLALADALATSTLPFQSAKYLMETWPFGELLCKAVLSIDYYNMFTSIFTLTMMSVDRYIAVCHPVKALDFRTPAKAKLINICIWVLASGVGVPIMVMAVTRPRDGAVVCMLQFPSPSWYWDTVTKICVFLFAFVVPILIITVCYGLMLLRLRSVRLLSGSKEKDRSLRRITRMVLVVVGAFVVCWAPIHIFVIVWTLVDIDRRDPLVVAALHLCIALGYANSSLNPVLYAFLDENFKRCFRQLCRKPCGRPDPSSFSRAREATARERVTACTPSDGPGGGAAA
Test [7] concerns the target T3, Kappa-type opioid receptor (Homo sapiens, UniProt P41145). Description: Antagonistic activity against recombinant human Opioid receptor kappa 1 expressed in CHO cells when incubated with U69,593. The test is classed as functional, cell-based. In short, it runs like this:
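Membranes from CHO cells stably expressing the human κ opioid receptor, incubated with the agonist U69,593 in the presence of varying concentrations of compound. Antagonist Ke values reported as mean ± SEM.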

The target in test [8] is T2, Delta-type opioid receptor. Description: Concentration necessary to produce 50% of the Emax value, i.e. to stimulate [35S]GTP-gamma-S, binding to recombinant human opioid receptor delta 1 expressed in CHO cells. It counts as functional, cell-based. The procedure, abridged: as §1
Test [9] deals with Kappa-type opioid receptor (Rattus norvegicus, UniProt P34975). Briefly: Binding affinity determined by displacing [3H]U69,593 from Opioid receptor kappa 1 in rat brain membranes. The test is classed as cell membranes. In short, it runs like this: (§2)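 Competitive radioligand binding in rat brain membranes: [3H]DAMGO (µ), [3H][Ile5,6]deltorphin II (δ), [3H]U69,593 (κ). Ki reported as mean ± SEM. Selectivity ratios are Ki δ/Ki µ and Ki κ/Ki µ.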
Sequence of Kappa-type opioid receptor (Rattus norvegicus, UniProt P34975) (P34975 whole entry): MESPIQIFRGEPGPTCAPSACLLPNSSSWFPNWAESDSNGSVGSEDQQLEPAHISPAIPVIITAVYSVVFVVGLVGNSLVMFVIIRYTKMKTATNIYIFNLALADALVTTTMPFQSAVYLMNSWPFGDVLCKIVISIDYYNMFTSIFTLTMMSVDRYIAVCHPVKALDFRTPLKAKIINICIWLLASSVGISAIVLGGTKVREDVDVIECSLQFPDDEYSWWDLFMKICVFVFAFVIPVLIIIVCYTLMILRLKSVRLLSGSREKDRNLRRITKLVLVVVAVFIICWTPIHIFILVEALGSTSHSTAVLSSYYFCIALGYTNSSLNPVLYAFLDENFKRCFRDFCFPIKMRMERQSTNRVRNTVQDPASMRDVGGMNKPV

Test [10] addresses Mu-type opioid receptor (Rattus norvegicus, UniProt P33535). Description: Binding affinity determined by displacing [3H]DAMGO from Opioid receptor mu 1 in rat brain membranes. It counts as cell membranes. In short, it runs like this:
as §2

In test [11] the target is T3, Kappa-type opioid receptor. Description: Concentration necessary to produce 50% of the Emax value, i.e. to stimulate [35S]GTP-gamma-S, binding to recombinant human Opioid receptor kappa 1 expressed in CHO cells. It counts as functional, cell-based. The procedure, abridged: as §1
Test [12] deals with Opioid receptors; mu & delta (Rattus norvegicus) (UniProt P33533+P33535). Description: Selectivity ratio of binding affinities between delta opioid receptors and mu opioid receptors in rat brain membranes. It counts as cell membranes. The procedure, abridged:
as §2

The next test is filed under the species Rattus norvegicus. Briefly: Selectivity ratio of binding affinities between kappa opioid receptors and mu opioid receptors in rat brain membranes. The test is classed as cell membranes. In short, it runs like this: as §2
Test [13] concerns the target T3, Kappa-type opioid receptor. Description: Percent maximal stimulation of [35S]GTP-gamma-S, binding to recombinant human Opioid receptor kappa 1 expressed in CHO cells. The test is classed as functional, cell-based. The procedure, abridged: as §1
In test [14] the target is T1, Mu-type opioid receptor. The note with it: CHO.

T3 sequence (P41145 whole entry): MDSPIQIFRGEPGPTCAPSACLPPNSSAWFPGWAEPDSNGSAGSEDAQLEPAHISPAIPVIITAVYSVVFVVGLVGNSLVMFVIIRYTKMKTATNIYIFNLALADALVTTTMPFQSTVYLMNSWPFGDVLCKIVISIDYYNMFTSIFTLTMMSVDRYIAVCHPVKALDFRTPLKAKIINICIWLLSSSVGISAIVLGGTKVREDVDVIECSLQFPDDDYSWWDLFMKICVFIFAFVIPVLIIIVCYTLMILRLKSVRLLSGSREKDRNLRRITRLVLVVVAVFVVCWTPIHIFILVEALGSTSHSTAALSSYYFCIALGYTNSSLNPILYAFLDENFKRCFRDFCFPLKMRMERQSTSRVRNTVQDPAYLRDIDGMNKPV
T1 sequence (P35372 whole entry): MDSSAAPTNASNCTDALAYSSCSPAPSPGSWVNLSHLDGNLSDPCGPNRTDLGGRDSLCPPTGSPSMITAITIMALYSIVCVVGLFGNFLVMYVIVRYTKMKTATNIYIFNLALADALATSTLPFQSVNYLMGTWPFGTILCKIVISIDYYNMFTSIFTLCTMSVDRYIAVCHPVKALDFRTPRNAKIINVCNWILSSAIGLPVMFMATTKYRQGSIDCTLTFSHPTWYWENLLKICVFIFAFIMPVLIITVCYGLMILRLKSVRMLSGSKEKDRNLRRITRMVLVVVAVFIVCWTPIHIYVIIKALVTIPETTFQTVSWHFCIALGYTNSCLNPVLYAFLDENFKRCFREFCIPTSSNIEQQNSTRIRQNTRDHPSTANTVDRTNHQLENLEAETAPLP
Sequence of Mu-type opioid receptor (Rattus norvegicus, UniProt P33535) (P33535 whole entry): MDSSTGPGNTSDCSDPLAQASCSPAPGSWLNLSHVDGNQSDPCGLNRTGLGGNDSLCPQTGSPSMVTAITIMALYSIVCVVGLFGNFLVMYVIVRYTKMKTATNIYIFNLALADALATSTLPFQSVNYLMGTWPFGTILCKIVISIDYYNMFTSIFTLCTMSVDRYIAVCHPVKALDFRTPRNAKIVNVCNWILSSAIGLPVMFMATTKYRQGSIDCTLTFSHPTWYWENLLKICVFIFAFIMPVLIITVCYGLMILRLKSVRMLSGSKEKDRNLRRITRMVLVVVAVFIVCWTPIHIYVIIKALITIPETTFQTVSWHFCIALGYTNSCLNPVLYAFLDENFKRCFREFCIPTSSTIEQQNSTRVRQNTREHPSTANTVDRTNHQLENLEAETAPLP
Sequence of Opioid receptors; mu & delta (Rattus norvegicus) (P33533 whole entry, looked up): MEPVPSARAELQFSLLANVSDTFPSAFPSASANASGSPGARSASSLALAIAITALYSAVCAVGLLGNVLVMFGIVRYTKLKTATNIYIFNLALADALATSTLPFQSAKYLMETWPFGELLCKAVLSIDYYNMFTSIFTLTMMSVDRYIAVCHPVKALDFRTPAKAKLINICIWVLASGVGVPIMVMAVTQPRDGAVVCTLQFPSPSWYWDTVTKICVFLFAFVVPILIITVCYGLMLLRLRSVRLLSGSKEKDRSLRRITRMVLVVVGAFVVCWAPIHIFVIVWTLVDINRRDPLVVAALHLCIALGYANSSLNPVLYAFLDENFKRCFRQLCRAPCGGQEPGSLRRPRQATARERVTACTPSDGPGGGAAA
Sequence of Opioid receptors; mu & delta (Rattus norvegicus) (P33535 whole entry, looked up): as the sequence (P33535 whole entry) above

`O=C1CC[C@@]2(OCCCc3ccccc3)[C@H]3Cc4cccc5c4[C@@]2(CCN3CC2CC2)C1O5` (some centres undefined): the ED50 with Mus musculus [1] was 0.68 mg/kg; in the test with Mus musculus [2], 0.0094 mg/kg; in the test with Mus musculus [3] it was 0.187 mg/kg. The EC50 was 0.0098 µM on Mu-type opioid receptor [4], 0.0868 µM in test [8] and over 10 µM in test [11]. The Emax on Mu-type opioid receptor [5] is 43%; in [6] it was 17%. In addition, the Ke in test [7] turned out to be 8.54 nM. Besides, the Ki in [9] was 22.8 µM; at Mu-type opioid receptor [10] it was 0.84 µM. Further, the values for the Selectivity ratio (in test [12]; in the test listed under Rattus norvegicus) were 55 and 27, respectively.

Regarding `COc1cccc2c1[C@]13CCN(CC4CC4)[C@H](C2)[C@]1(OC)CCC(=O)C3` [CYPRODIME], the Emax on Mu-type opioid receptor [5] was 33%; in test [13], 18.8%; in test [6], 18%. Besides, the Ke in test [7] came out at 26.1 nM; at Mu-type opioid receptor [14], 12.4 nM. The results for the EC50 in test [8] and in test [11] were 1.1 µM and 0.117 µM, respectively. Moreover, the inhibition constant Ki in [9] turned out to be 109 µM; at Mu-type opioid receptor [10], 10.6 µM. The results for the Selectivity ratio (in test [12]; in the test listed under Rattus norvegicus) were 39 and 10, respectively.

As to `CO[C@@]12CCC(=O)C[C@@]13CCN(CC1CC1)[C@@H]2Cc1cccc(OCc2ccccc2)c13`, the values for the Ki (in [9]; at Mu-type opioid receptor [10]) were 56.8 µM and 11.6 µM, respectively. Moreover, the figures for the Selectivity ratio (in test [12]; in the test filed under Rattus norvegicus) were 18 and 4.9, respectively.

Consider `CCCCOc1cccc2c1[C@]13CCN(CC4CC4)[C@H](C2)[C@]1(OC)CCC(=O)C3`, for which the EC50 at Mu-type opioid receptor [4] was over 10 µM; in test [8], 1.61 µM; in [11], over 10 µM. Moreover, in test [6], the Emax was determined as 22%. Besides, the Ke in test [7] is 120 nM; on Mu-type opioid receptor [14], 11.1 nM. In addition, the Ki in test [9] amounted to 261 µM; at Mu-type opioid receptor [10] it was 13.8 µM. In addition, the Selectivity ratio in test [12] worked out at 55; in the test listed under Rattus norvegicus, 19.

With `CO[C@@]12CCC(=O)[C@]3(C)Oc4c(O)ccc5c4[C@@]31CCN(C)[C@@H]2C5`, the ED50 in the test on Mus musculus [1] turned out to be 0.03 mg/kg; in the test with Mus musculus [2] it was 0.009 mg/kg; in the test with Mus musculus [3] it was 0.03 mg/kg.

As for `CO[C@@]12CCC(=O)C[C@@]13CCN(CC1CC1)[C@@H]2Cc1cccc(OCCCc2ccccc2)c13`, the Ki in test [9] came out at 208 µM; at Mu-type opioid receptor [10], 43.3 µM. In addition, the Selectivity ratio worked out at 33 in test [12] and 4.8 in the test filed under Rattus norvegicus.

Consider `CCCCCCOc1cccc2c1[C@]13CCN(CC4CC4)[C@H](C2)[C@]1(OC)CCC(=O)C3`, for which the Ki was found to be 441 µM in test [9] and 44.9 µM on Mu-type opioid receptor [10]. Besides, the Selectivity ratio in test [12] is 26; in the test listed under Rattus norvegicus, 9.8.

For `CCCCOc1cccc2c1[C@]13CCN(CC4CC4)[C@H](C2)[C@]1(OCCCc1ccccc1)CCC(=O)C3`, the Ki in [9] was determined as 150 µM; on Mu-type opioid receptor [10] it was 14.9 µM. Further, the Selectivity ratio was found to be 16 in test [12] and 10 in the test filed under Rattus norvegicus.

Turning to `COc1cccc2c1[C@]13CCN(CC4CC4)[C@H](C2)[C@]1(OCCCc1ccccc1)CCC(=O)C3`, the results for the ED50 in the test on Mus musculus [1], in the test on Mus musculus [2] and in the test on Mus musculus [3] were 0.3 mg/kg, 0.06 mg/kg and 0.28 mg/kg, respectively. The EC50 on Mu-type opioid receptor [4] is 0.00197 µM; in [8], 0.0206 µM; in test [11], over 10 µM. Further, the figures for the Emax (on Mu-type opioid receptor [5]; in [6]) were 35% and 22%, respectively. Further, the Ke in test [7] worked out at 2.52 nM. For the same compound, the Ki in test [9] was 7.36 µM; at Mu-type opioid receptor [10], 0.34 µM. Also, the Selectivity ratio in test [12] stood at 50; in the test filed under Rattus norvegicus, 22.

For the compound `O=C1CC[C@@]2(OCCCc3ccccc3)[C@H]3Cc4cccc(O)c4[C@@]2(CCN3CC2CC2)C1`, the values for the ED50 with Mus musculus [1], in the test with Mus musculus [2] and in the test on Mus musculus [3] were 0.04 mg/kg, 0.0014 mg/kg and 0.05 mg/kg, respectively. Further, the EC50 at Mu-type opioid receptor [4] turned out to be 0.00347 µM; in test [8], 0.00791 µM; in [11], 0.00451 µM. Further, the Emax at Mu-type opioid receptor [5] amounted to 35%; in test [13], 45.8%; in test [6], 49%. For the same compound, the Ki was determined as 5.84 µM in test [9] and 0.4 µM on Mu-type opioid receptor [10]. The Selectivity ratio in [12] was 13; in the test filed under Rattus norvegicus, 15.

The values are drawn from ChEMBL document CHEMBL1148330, “Synthesis and biological evaluation of 14-alkoxymorphinans. 21. Novel 4-alkoxy and 14-phenylpropoxy derivatives of the mu opioid receptor antagonist cyprodime” (J Med Chem, 2004).
